Not all results are given here.
Apaf1 activ: human Apaf-1 activation | Apaf-1 apoptosome caspase-3 activation, DEVD-Rh110 fluorescence; hits give low values | activity change, negative = activation, % at 20 µM | O14727 | 330,000 compounds, 0.31% hits;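 active = activity change at or below -40% at 20 µM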
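Material: biochemical Apaf-1 apoptosome reconstitution; Medium: 20 mM HEPES buffer, pH 7.5, containing CHAPS and BSA; Reagent: dATP, cytochrome c, and (Z-DEVD)2-Rh110 caspase-3 substrate; Times: 30 min preincubation, 50 min reaction, room temperature; Signal: Rh110 fluorescence, excitation 480 nm, emission 540 nm; Measure: Caspase-3 activity via Apaf-1.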
Rh110 interf act: counter-screen for Apaf-1 activators: fluorescence interference; shares compounds with Apaf1 activ; Rh110 fluorescence interference, quenched caspase reaction, Ex480/Em540; fluorescence interference (activity change), % at 20 µM, hits read low; 980 tested, under 10 active; AID 504616;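 active = mean activity change at or below -40% when tested at 20 µM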
Apaf-1 act conf: confirmation of human Apaf-1 activators; shares compounds with Apaf1 activ; reconstituted apoptosome caspase-3 activity, DEVD-Rh110 fluorescence; hits give low values; activity change, negative = activation, % at 20 µM; 980 compounds, 5% hits;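 active = mean activity change at or below -40%, meaning activation of 40% or more, at 20 µM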
Apaf1 act interf: Apaf-1 activator counter-screen fluorescence artifact; shares compounds with Apaf1 activ; fluorescence interference counterscreen, Apaf-1 activator assay; EC50, µM; 55 tested, under 10 active; AID 588592; call rule not given here
* hit, by the source's call; · = no result shown.

SMILES	Apaf1 activ	Rh110 interf act	Apaf-1 act conf	others
COc1ccc(CCNC(=O)COC(=O)c2cccs2)cc1OC	-163*	19	16
COc1ccc(CCN2C(=O)c3[nH]nc(-c4ccccc4O)c3C2c2cccc(Cl)c2)cc1 (configuration not stated)	41	·	·
O=C1CCC(C(=O)OCC(=O)N2N=C3/C(=C/c4ccccc4)CCCC3C2c2ccccc2)N1 (configuration not stated)	43	·	·
CCOC(=O)c1c2ccc(OCC(=O)NN)cc2n2ccccc12	42	·	·
COc1ccc(/C=C2/C(=O)N(c3cccc(F)c3)N=C2C)c(OC)c1	90	·	·
CCc1ccc(N=C2NC(=O)/C(=C/c3cc(Br)c(OCC(=O)O)c(OC)c3)S2)cc1	-99*	6	-67*	Apaf1 act interf=>100
COc1ccc(/C=N/NC(=O)CCn2cnc(-c3ccccc3)c2-c2ccccc2)cc1	54	·	·
Cc1c2ccccc2nc2c(F)c(NCCO)c(F)c(F)c12	54	·	·
COC(=O)C1=C(C)N(Cc2ccccc2)C(=NCc2cccc(C(F)(F)F)c2)N[C@H]1c1cccc(C(F)(F)F)c1	74	·	·
COc1cc([N+](=O)[O-])ccc1NC(=O)CN1CCc2cc(OC)c(OC)cc2C1	44	·	·
CCCCCc1ccc(OCCCC[n+]2cccc(C)c2)c(CCCCC)c1	61	·	·
CC(=O)N1CCN(C(=S)Nc2ccc(SC(F)F)cc2)CC1	96	·	·
O=C(O)c1cc([N+](=O)[O-])ccc1NCCc1ccccc1	-97*	-2	18
CCOc1ccc2nc(NC3=NC(c4ccc(OC)cc4)CC(=O)N3)nc(C)c2c1 (configuration not stated)	79	·	·
CC1=NN(c2ccc(N)cc2)C(=O)C1	53	·	·
COc1ccc(-c2cnc(OC(C)(C)C)nc2OC(C)(C)C)cc1OC	-265*	15	14
NNc1nc2c(Cl)c(Cl)ccc2s1	-59*	0	10
COc1ccc(-n2nc(C(=O)NCC(=O)NC3CCCC(C)C3C)c3ccccc3c2=O)c(OC)c1 (configuration not stated)	55	·	·
O=C(/C=C/c1ccc([N+](=O)[O-])cc1)/C=C/c1ccco1	43	·	·
Cc1c(Cl)cnc(NC(=O)COC(=O)c2ccc([N+](=O)[O-])s2)c1Cl	40	·	·
Nc1cc(N)c(OCC(F)(F)F)cc1OCC(F)(F)F	84	·	·
O=[N+]([O-])c1cc([N+](=O)[O-])c2nonc2c1Nc1ccc(O)cc1	74	·	·
COc1ccc(-n2nc3cc(N)c(Br)cc3n2)cc1	69	·	·
Cn1cc([N+](=O)[O-])c(C(=O)NNC(=O)c2ccc([N+](=O)[O-])cc2Cl)n1	-161*	1	0
O=C1C(NS(=O)(=O)c2cccs2)=C(N2CCN(c3ccccc3)CC2)C(=O)c2ccccc21	41	·	·
SMILES	Apaf1 activ	Rh110 interf act	Apaf-1 act conf	others
COC(=O)C1(C)CCc2cc(OC)ccc2C1=O (configuration not stated)	-81*	10	12
O=C(NC1CCCCC1)C(c1ccncc1)N(C(=O)c1csnn1)c1ccccc1F (configuration not stated)	-128*	9	9
c1ccc(-c2c(-c3ccccc3)n(Cc3ccco3)c3ncnc(NCCCn4ccnc4)c23)cc1	42	·	·
Cc1noc(C)c1S(=O)(=O)N1CCCC(C(=O)NCC2CCCO2)C1 (configuration not stated)	-89*	9	12
C#CCOCCOCCOCCNc1nc(N2CCN(C(=O)C([C@@H](C)O)n3cc([C@@H](N)CCCCN)nn3)CC2)nc(N2CCN(C(=O)[C@H](CO)n3cc([C@@H](N)C(C)C)nn3)CC2)n1 (some centres not stated)	53	·	·
CN(C)CCCNS(=O)(=O)c1ccc(N2CCC(c3ccc(Cl)cc3)=N2)cc1	73	·	·
CC1=NN(c2ccc(Cl)cc2)C(=O)C1C(c1ccccc1O)c1c(C)[nH]n(-c2ccc(Cl)cc2)c1=O (configuration not stated)	97	·	·
CC(=O)Oc1ccc2c(c1)Oc1cc(OC(C)=O)ccc1C21OC(=O)c2ccccc21	-259*	-154*	-73*
COc1cc(OC)c2c(-c3ccccc3)cc(=O)oc2c1C(CCN1CCCCC1)c1ccc(N(C)C)cc1 (configuration not stated)	54	·	·
N#Cc1nc(-c2ccco2)oc1N1CCc2ccccc2C1	52	·	·
C#CCOCCOCCOCCNc1nc(N2CCN(C(=O)[C@H](Cc3cc4ccccc4[nH]3)n3cc([C@@H](N)C(C)CC)nn3)CC2)nc(N2CCN(C(=O)[C@H](CCCCN)n3cc([C@@H](N)CC(C)C)nn3)CC2)n1 (some centres not stated)	41	·	·
Cc1ccc(C(=O)N2CCCN(c3nc4cc5c(cc4cc3C#N)OCO5)CC2)cc1	67	·	·
CN(C)CC/C=C1\c2ccccc2Sc2ccc(Cl)cc21	49	·	·
C#CCOCCOCCOCCNc1nc(N2CCN(C(=O)CCCCCCCCCCNC(=O)[C@H](CCCCN)n3cc(CCO)nn3)CC2)nc(N2CCN(C(=O)CCCCCCCCCCNC(=O)[C@H](CCCCN)n3cc(C[C@@H](C)CC)nn3)CC2)n1	68	·	·
CC(C)(C)c1ccc(C(=O)NNc2cc(N3CCCCC3)nc(N3CCCCC3)n2)cc1	73	·	·
Cc1ccc(C)c(S(=O)(=O)/N=C2\C=C(NS(=O)(=O)c3ccccc3)C(=O)c3ccccc32)c1	78	·	·	Apaf1 act interf=>100
Oc1ccc(N=Cc2ccc(OCc3ccccc3)cc2)cc1	93	·	·
CNC(=O)c1[nH]cnc1C(=O)Nc1ccc(C)cc1	-205*	4	5
CCc1cc2c(NCc3ccco3)ncnc2s1	-110*	0	2
N=C1SC(c2ccccc2)C(=O)N1c1ncc(Cc2ccccc2Cl)s1 (configuration not stated)	-171*	-6	11
C#CCOCCOCCOCCNc1nc(N2CCN(C(=O)CCCCCCCCCCNC(=O)[C@@H](CCSC)n3cc(CCO)nn3)CC2)nc(N2CCN(C(=O)CCCCCCCCCCNC(=O)[C@H](CCCN=C(N)N)n3cc(C[C@@H](C)CC)nn3)CC2)n1	62	·	·
CC(=O)c1ccc(NC2=C(N3CCOCC3)C(=O)c3ccccc3C2=O)cc1	80	·	·
O=C1C(=O)N(CCN2CCOCC2)C(c2ccc([N+](=O)[O-])cc2)/C1=C(/O)c1ccc2c(c1)OCO2 (configuration not stated)	-319*	-7	12
COc1ccc(C(CC(=O)c2ccc(O)cc2)S(=O)(=O)c2ccc(C)cc2)cc1 (configuration not stated)	-64*	-4	6
COc1ccc(CCNc2nc(-c3ccc(F)cc3)c(CC(=O)O)s2)cc1OC	-162*	10	19
SMILES	Apaf1 activ	Rh110 interf act	Apaf-1 act conf	others
CCOC(=O)C1CCCN(c2cc(NCCCO)c([N+](=O)[O-])c3nonc23)C1 (configuration not stated)	40	·	·
CN(CC(=O)Nc1ccc(Cl)cc1)C(=O)c1sccc1-c1ccccc1	46	·	·
O=C(N/N=C/c1c(F)cccc1Cl)C1CC1	-142*	-4	8
COc1ccc(-c2cn(Cc3ccc4ccccc4c3)nn2)cc1	-123*	4	8
CCCCn1c(NC(=O)c2ccc(Br)o2)c(S(=O)(=O)c2ccccc2)c2nc3ccccc3nc21	71	·	·
CN1CCc2c(C#N)c(N3CCCCC3)nc(NCc3ccccc3)c2C1	52	·	·
Cc1ccc(C(=O)NC(=S)Nc2cccc3nsnc23)cc1	59	·	·
CC(C)(C)NC(=O)C[C@H]1C[C@H](C(=O)N2CCOCC2)[C@@]2(CCC3CCCC3)c3[nH]c4ccc(Cl)cc4c3CCN2C1=O	44	·	·
CCc1sc(NC(=O)CCC(=O)O)nc1-c1cc2ccccc2oc1=O	-223*	3	3
CN(C)c1ccc2nc3ccc(=[N+](C)C)cc-3sc2c1	64	·	·
COc1cc(OC)c2c(-c3ccccc3)cc(=O)oc2c1C(CCN1CCOCC1)c1ccc(N(C)C)cc1 (configuration not stated)	52	·	·
Cc1c(Cc2ccccc2)sc(/N=C/c2c(O)ccc3ccccc23)c1C(N)=O	-63*	11	23
COc1ccc2[nH]c3c4c(ccc3c2c1)C(=O)C=CC4=O	45	·	·
CCN(CC(=O)Nc1ccc(NC(C)=O)cc1)C(=O)c1ccccc1Sc1ccccc1C#N	56	·	·

Source: PubChem
